From ChEMBL document CHEMBL1145867, “Muraymycins, novel peptidoglycan biosynthesis inhibitors: synthesis and SAR of their analogues” (2003)
Converted amounts (≈) assume the structure as drawn. The source made the active and inactive calls. The rule behind the calls is not given here.

Key:
[1] = The inhibitory activity of compound against MraY or MurG at 100 ug/mL; Inhibit
[2] = The inhibitory activity of compound against MraY or MurG at 12.5 ug/mL; Inhibit
[3] = The inhibitory activity of compound against MraY or MurG at 25 ug/mL; Inhibit
[4] = The inhibitory activity of compound against MraY or MurG at 50 ug/mL; Inhibit
[5] = The inhibitory activity of compound against MraY or MurG at 6.25 ug/mL; Inhibit
[6] = tested on: Enterococcus faecalis; assay: In vitro antimicrobial activity against Enterococcus faecalis GC 2242; format: functional
Procedure, shortened: (§1)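 Broth microdilution per NCCLS guidance. Serial dilutions of each agent in microtiter plates are inoculated with each organism to 10⁵ CFU/mL and incubated 18–22 h at 35 C in ambient air. MIC is the lowest concentration giving complete growth inhibition, judged by the unaided eye.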

[7] = tested on: Enterococcus faecalis; assay: In vitro antimicrobial activity against Enterococcus faecalis GC 4555; format: functional; procedure, shortened: as §1
[8] = tested on: Enterococcus faecalis; assay: In vitro antimicrobial activity against Enterococcus faecalis GC 842; format: functional; procedure, shortened: as §1
[9] = tested on: Bacteria; assay: In vitro antimicrobial activity against gram-negative organisms (10); format: functional; procedure, shortened: as §1
[10] = tested on: Staphylococcus sp.; assay: In vitro antimicrobial activity against CNS GC 4538; format: functional; procedure, shortened: as §1
[11] = tested on: Staphylococcus aureus; assay: In vitro antimicrobial activity against Staphylococcus aureus GC 1131; format: functional; procedure, shortened: as §1
[12] = tested on: Staphylococcus aureus; assay: In vitro antimicrobial activity against Staphylococcus aureus GC 2216; format: functional; procedure, shortened: as §1
[13] = tested on: Staphylococcus aureus; assay: In vitro antimicrobial activity against Staphylococcus aureus GC 4536; format: functional; procedure, shortened: as §1
[14] = tested on: Staphylococcus sp.; assay: In vitro antimicrobial activity against CNS GC 4547; format: functional; procedure, shortened: as §1
[15] = tested on: Staphylococcus sp.; assay: In vitro antimicrobial activity against Coagulase-negative staphylococcus GC 4538; format: functional; procedure, shortened: as §1
[16] = tested on: Candida albicans; assay: In vitro antimicrobial activity against Candida albicans GC 3066; format: functional; procedure, shortened: as §1
[17] = tested on: Escherichia coli; assay: In vitro antimicrobial activity against Escherichia coli GC 2214; format: functional; procedure, shortened: as §1
[18] = tested on: Escherichia coli; assay: In vitro antimicrobial activity against Escherichia coli GC 4559; format: functional; procedure, shortened: as §1
[19] = tested on: Escherichia coli; assay: In vitro antimicrobial activity against Escherichia coli GC 4560; format: functional; procedure, shortened: as §1
[20] = tested on: Enterobacter cloacae; assay: In vitro antimicrobial activity against Enterobacter cloacae GC 3783; format: functional; procedure, shortened: as §1
[21] = tested on: Klebsiella pneumoniae; assay: In vitro antimicrobial activity against Klebsiella pneumoniae GC 4534; format: functional; procedure, shortened: as §1
[22] = tested on: Morganella morganii; assay: In vitro antimicrobial activity against Morganella morganii GC 4531; format: functional; procedure, shortened: as §1
[23] = The inhibitory activity of compound against MraY or MurG at 6.25 ug/mL; No Inhibition
[24] = tested on: Pseudomonas aeruginosa; assay: In vitro antimicrobial activity against Pseudomonas aeruginosa GC 2214; format: functional; procedure, shortened: as §1
[25] = tested on: Pseudomonas aeruginosa; assay: In vitro antimicrobial activity against Pseudomonas aeruginosa GC 4532; format: functional; procedure, shortened: as §1
[26] = tested on: Staphylococcus sp.; assay: In vitro antimicrobial activity against Staphylococci; format: functional, staphyl ococcus species; procedure, shortened: as §1
[27] = tested on: Staphylococcus aureus; assay: In vitro antimicrobial activity against Staphylococcu aureus GC 1131; format: functional
Procedure, shortened: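 Broth dilution per NCCLS recommendations. Serial dilutions in microtiter plates inoculated to 10⁵ CFU/mL, then incubated 18–22 h at 35 C in ambient air. MIC taken as the lowest concentration giving complete growth inhibition by unaided eye.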

[28] = tested on: Staphylococcus aureus; assay: In vitro antimicrobial activity against Staphylococcu aureus GC 2216; format: functional; procedure, shortened: as §1
[29] = tested on: Staphylococcus aureus; assay: In vitro antimicrobial activity against Staphylococcu aureus GC 4536; format: functional; procedure, shortened: as §1
[30] = tested on: Escherichia coli; assay: In vitro antimicrobial activity against Escherichia coli GC 3226; format: functional; procedure, shortened: as §1
[31] = tested on: Enterococcus sp.; assay: In vitro antimicrobial activity against Enterococci; format: functional; procedure, shortened: as §1
[32] = tested on: Serratia marcescens; assay: In vitro antimicrobial activity against Serratia marcescens GC 4077; format: functional; procedure, shortened: as §1
[33] = tested on: Candida albicans; assay: In vitro antimicrobial activity against Candida albicans […] at 32 ug/ml soluble peptidoglycan; format: functional
[34] = tested on: Enterococcus faecalis; assay: In vitro antimicrobial activity against Enterococcus faecalis GC 2242 at 32 ug/ml soluble peptidoglycan; format: functional
[35] = tested on: Enterococcus faecalis; assay: In vitro antimicrobial activity against Enterococcus faecalis GC 4555 at 32 ug/ml soluble peptidoglycan; format: functional
[36] = tested on: Enterococcus faecalis; assay: In vitro antimicrobial activity against Enterococcus faecalis GC 842 at 32 ug/ml soluble peptidoglycan; format: functional
[37] = The inhibitory activity of compound against MraY or MurG at 12.5 ug/mL; No inhibition
[38] = The inhibitory activity of compound against MraY or MurG at 25 ug/mL; No inhibition
[39] = The inhibitory activity of compound against MraY or MurG at 50 ug/mL; No inhibition
[40] = The inhibitory activity of compound against MraY or MurG at 6.25 ug/mL; No inhibition
[41] = tested on: Staphylococcus aureus; assay: In vitro antimicrobial activity against Staphylococcus aureus GC 1131 at 32 ug/ml soluble peptidoglycan; format: functional
[42] = tested on: Staphylococcus sp.; assay: In vitro antimicrobial activity against CNS GC 4538 at 32 ug/ml soluble peptidoglycan; format: functional
[43] = tested on: Staphylococcus sp.; assay: In vitro antimicrobial activity against CNS GC 4547 at 32 ug/ml soluble peptidoglycan; format: functional
[44] = tested on: Staphylococcus aureus; assay: In vitro antimicrobial activity against Staphylococcus aureus GC 4536 at 32 ug/ml soluble peptidoglycan; format: functional
[45] = tested on: Staphylococcus sp.; assay: In vitro antimicrobial activity against Coagulase-negative staphylococcus GC 4538 at 32 ug/ml soluble peptidoglycan; format: functional
[46] = tested on: Staphylococcus aureus; assay: In vitro antimicrobial activity against Staphylococcus aureus GC 2216 at 32 ug/ml soluble peptidoglycan; format: functional
[47] = tested on: Bacteria; assay: In vitro antimicrobial activity against gram-negative organisms (10)
[48] = Staphylococcus sp., read-out: MIC

For `COC1C(O)[C@@H](OC(C(NCCCNC(=O)[C@H](NC(=O)[C@@H](NC(=O)N[C@H](C(=O)O)C(C)C)C2CCN=C(N)N2)C(O)C(C)C)C(=O)O)[C@H]2O[C@@H](n3ccc(=O)[nH]c3=O)[C@H](O)[C@@H]2O)O[C@H]1CN` (some centres undefined), which Inhibitory activity [1] is on record?
Its Inhibitory activity is “Inhibit”.

What about the Inhibitory activity [2] of the same compound?
Its Inhibitory activity is “Inhibit”.

And the Inhibitory activity [3]?
Its Inhibitory activity is “Inhibit”.

What about the Inhibitory activity [4] of the same compound?
Its Inhibitory activity is “Inhibit”.

And the Inhibitory activity [5]?
The Inhibitory activity was “Inhibit”.

For `COC1C(O)[C@@H](OC(C(NCCCNC(=O)[C@H](NC(=O)[C@@H](NC(=O)N[C@H](C(=O)O)C(C)C)C2CCN=C(N)N2)C(OC(=O)CCCCCCCCCCCN(O)C(=N)N)C(C)C)C(=O)O)[C@H]2O[C@@H](n3ccc(=O)[nH]c3=O)[C@H](O)[C@@H]2O)O[C@H]1CN` (some centres undefined), which MIC [6] is on record?
Its MIC is 32 µg/mL (≈ 26.6 µM).

And the MIC [7]?
Its MIC is 16 µg/mL (≈ 13.3 µM).

What about the MIC [8] of the same compound?
The MIC was 4 µg/mL (≈ 3.33 µM).

What about the MIC [9] of the same compound?
Its MIC is 8 µg/mL (≈ 6.66 µM).

And the MIC [10, 48]?
Its MIC is 1 µg/mL (≈ 0.832 µM).

What about the MIC [11] of the same compound?
Its MIC is 4 µg/mL (≈ 3.33 µM).

And the MIC [12]?
The MIC was 8 µg/mL (≈ 6.66 µM).

And the MIC [13]?
Its MIC is 4 µg/mL (≈ 3.33 µM).

What about the MIC [14] of the same compound?
The MIC was 8 µg/mL (≈ 6.66 µM).

And the MIC [15]?
Its MIC is 2 µg/mL (≈ 1.66 µM).

Which MIC [16] does the source give for `CC(C)C(O)[C@@H](N)C(=O)NCCCN[C@H](C(=O)OC(C)(C)C)[C@@H](O)C1O[C@@H](n2ccc(=O)[nH]c2=O)[C@H](O[Si](C)(C)C(C)(C)C)[C@@H]1O[Si](C)(C)C(C)(C)C` (some centres undefined) here?
Its MIC is 32 µg/mL (≈ 40.6 µM).

What about the MIC [6] of the same compound?
Its MIC is 2 µg/mL (≈ 2.54 µM).

What about the MIC [7] of the same compound?
Its MIC is 2 µg/mL (≈ 2.54 µM).

And the MIC [8]?
The MIC was 2 µg/mL (≈ 2.54 µM).

What about the MIC [9] of the same compound?
Its MIC is greater than 128 µg/mL.

And the MIC [17]?
Its MIC is 128 µg/mL (≈ 162 µM).

What about the MIC [18] of the same compound?
The MIC was greater than 128 µg/mL.

What about the MIC [19] of the same compound?
The MIC was 32 µg/mL (≈ 40.6 µM).

And the MIC [20]?
The MIC was 128 µg/mL (≈ 162 µM).

And the MIC [21]?
The MIC was 128 µg/mL (≈ 162 µM).

And the MIC [22]?
The MIC was 128 µg/mL (≈ 162 µM).

And the Inhibitory activity [1]?
Its Inhibitory activity is “Inhibit”.

What about the Inhibitory activity [2] of the same compound?
Its Inhibitory activity is “Inhibit”.

And the Inhibitory activity [3]?
Its Inhibitory activity is “Inhibit”.

And the Inhibitory activity [4]?
The Inhibitory activity was “Inhibit”.

And the Inhibitory activity [23]?
The Inhibitory activity was “inactive”.

What about the MIC [24] of the same compound?
The MIC was greater than 128 µg/mL.

What about the MIC [25] of the same compound?
The MIC was 128 µg/mL (≈ 162 µM).

What about the MIC [26] of the same compound?
Its MIC is 1 µg/mL (≈ 1.27 µM).

What about the MIC [10] of the same compound?
The MIC was 2 µg/mL (≈ 2.54 µM).

What about the MIC [10, 48] of the same compound?
Its MIC is 1 µg/mL (≈ 1.27 µM).

What about the MIC [27] of the same compound?
The MIC was 1 µg/mL (≈ 1.27 µM).

And the MIC [28]?
Its MIC is 2 µg/mL (≈ 2.54 µM).

And the MIC [29]?
The MIC was 1 µg/mL (≈ 1.27 µM).

And the MIC [14]?
The MIC was 2 µg/mL (≈ 2.54 µM).

And the MIC [30]?
The MIC was greater than 128 µg/mL.

What about the MIC [31] of the same compound?
The MIC was 2 µg/mL (≈ 2.54 µM).

And the MIC [32]?
The MIC was 128 µg/mL (≈ 162 µM).

With `COc1ccc(Cn2c(=O)ccn([C@@H]3OC([C@H](O)[C@H](NCCCNC(=O)[C@H](N)C(C)O)C(=O)OC(C)(C)C)[C@@H](O[Si](C)(C)C(C)(C)C)[C@H]3O[Si](C)(C)C(C)(C)C)c2=O)cc1` (some centres undefined) as the compound, how does the MIC [33] read?
Its MIC is greater than 128 µg/mL.

What about the MIC [34] of the same compound?
Its MIC is 8 µg/mL (≈ 9.09 µM).

What about the MIC [35] of the same compound?
The MIC was 4 µg/mL (≈ 4.54 µM).

What about the MIC [36] of the same compound?
Its MIC is 4 µg/mL (≈ 4.54 µM).

And the Inhibitory activity [1]?
The Inhibitory activity was “Inhibit”.

And the Inhibitory activity [37]?
Its Inhibitory activity is “inactive”.

What about the Inhibitory activity [38] of the same compound?
The Inhibitory activity was “inactive”.

And the Inhibitory activity [39]?
The Inhibitory activity was “inactive”.

What about the Inhibitory activity [40] of the same compound?
The Inhibitory activity was “inactive”.

What about the MIC [41] of the same compound?
The MIC was 8 µg/mL (≈ 9.09 µM).

And the MIC [42]?
The MIC was 4 µg/mL (≈ 4.54 µM).

What about the MIC [43] of the same compound?
Its MIC is 8 µg/mL (≈ 9.09 µM).

What about the MIC [44] of the same compound?
The MIC was 4 µg/mL (≈ 4.54 µM).

What about the MIC [45] of the same compound?
Its MIC is 4 µg/mL (≈ 4.54 µM).

And the MIC [46]?
Its MIC is 4 µg/mL (≈ 4.54 µM).

What about the MIC [47] of the same compound?
Its MIC is greater than 128 µg/mL.
